Test results reported in article PMC5973995 (Clinical Pharmacokinetics, 2017).
Like-named read-outs stand apart in the source and are kept apart here.

Experiments:
5-HT transporter (SERT) = conditions: in vitro; cited from earlier work
5-HT1A receptor = conditions: in vitro; cited from earlier work
CYP2C19 = CYP2C19 (Homo sapiens, UniProt P33261); assay: In-vitro CYP inhibition in pooled human liver microsomes; assay type: in vitro ADME
[1] = assay type: in vivo, human; conditions: for AUC(0-t) / Tmax / Vd/F / half-life: both, human, plasma, oral; for AI (accumulation index = AUC(0–tau) at steady state/AUC(0–24) day 1) / CL/F / C max: healthy subjects, mean (% CV); for C max: steady state
[2] = Mass balance, single oral dose of 50 mg 14C-labeled vortioxetine; assay type: in vivo, human; conditions: single oral dose 50 mg 14C-labeled; data on file
[3] = once-daily 10 mg; 21 young individuals; cited from earlier work
5-HT1B receptor = conditions: in vitro; cited from earlier work
[4] = assay type: in vivo, human; conditions: for AUC(0-inf) / AUC(0-t) / Cmax / Tmax / Vd/F / half-life: both, human, plasma, po; for CL/F: healthy subjects, mean (% CV)
In short: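 Healthy subjects given a single oral dose; plasma parameters derived by non-compartmental analysis of pooled phase I data. Reported as mean and % coefficient of variation, except Tmax as median (minimum–maximum). AUC taken both to infinity and to the last quantifiable concentration. CL/F is total clearance, and Vz/F is the terminal-phase apparent volume after extravascular dosing.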

CYP3A4/5 = assay: In-vitro CYP inhibition in pooled human liver microsomes; assay type: in vitro ADME; conditions: data on file
plasma protein = conditions: healthy volunteers and hepatic or renal impairment; cited from earlier work
5-HT1D receptor = conditions: in vitro; cited from earlier work
[5] = cited from earlier work
CYP2C8 = molecular target: T1, CYP2C8 (Homo sapiens, UniProt P10632); assay: In-vitro CYP inhibition in pooled human liver microsomes; assay type: in vitro ADME
T1 sequence (P10632 1-490): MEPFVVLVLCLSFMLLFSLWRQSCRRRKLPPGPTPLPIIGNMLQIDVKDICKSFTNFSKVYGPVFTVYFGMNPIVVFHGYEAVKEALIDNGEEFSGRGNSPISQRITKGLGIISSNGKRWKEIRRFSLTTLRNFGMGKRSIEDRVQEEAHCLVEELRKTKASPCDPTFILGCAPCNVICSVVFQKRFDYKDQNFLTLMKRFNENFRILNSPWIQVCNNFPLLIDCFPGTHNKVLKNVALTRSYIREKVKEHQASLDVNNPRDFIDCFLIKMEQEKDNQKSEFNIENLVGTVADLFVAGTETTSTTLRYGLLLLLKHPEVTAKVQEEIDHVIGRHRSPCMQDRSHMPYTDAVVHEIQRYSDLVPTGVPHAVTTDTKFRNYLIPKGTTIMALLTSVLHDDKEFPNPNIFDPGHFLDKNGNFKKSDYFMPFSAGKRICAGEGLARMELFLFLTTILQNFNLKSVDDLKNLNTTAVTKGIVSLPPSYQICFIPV

[6] = cited from earlier work; remark: listed apart in the source
5-HT7 receptor = conditions: in vitro; cited from earlier work
[7] = once-daily dosing; cited from earlier work
[8] = Tolerability / adverse events in phase I studies; assay type: in vivo, human; conditions: phase I data grouped by CYP2D6-predicted phenotypes
[9] = cited from earlier work; remark: listed apart in the source
[10] = pooled human liver microsomes, CYP isozyme-specific probe substrates, data on file
[11] = 10 mg daily for 14 days (Fig. 2)
[12] = single dose 10 mg, 65–85 vs 18–45 years
[13] = single dose, 24 male vs 24 female

CYP2C19, sequence (P33261 whole entry): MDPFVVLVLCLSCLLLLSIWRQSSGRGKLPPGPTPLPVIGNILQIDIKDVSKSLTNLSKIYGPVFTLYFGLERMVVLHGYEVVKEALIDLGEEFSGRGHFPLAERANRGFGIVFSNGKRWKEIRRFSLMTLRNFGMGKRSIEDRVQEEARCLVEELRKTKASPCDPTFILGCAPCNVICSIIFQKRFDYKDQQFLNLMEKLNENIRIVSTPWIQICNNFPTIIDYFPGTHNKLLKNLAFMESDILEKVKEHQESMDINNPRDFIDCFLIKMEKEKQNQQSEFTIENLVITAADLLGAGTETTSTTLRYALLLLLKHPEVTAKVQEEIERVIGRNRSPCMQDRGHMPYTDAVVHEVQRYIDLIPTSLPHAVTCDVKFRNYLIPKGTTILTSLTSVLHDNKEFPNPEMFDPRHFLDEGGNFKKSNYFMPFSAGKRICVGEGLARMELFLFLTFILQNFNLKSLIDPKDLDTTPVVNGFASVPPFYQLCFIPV

Br.Cc1ccc(Sc2ccccc2N2CCNCC2)c(C)c1 [vortioxetine, 1-[2-(2,4-dimethyl-phenylsulfanyl)-phenyl]-piperazine, hydrobromide]
action at 5-HT transporter (SERT) (5-HT transporter (SERT)): inhibitor
action at 5-HT1A receptor (5-HT1A receptor): agonist
ratio of maximum plasma concentration of inhibitor (I) and Ki (CYP2C19; CYP2C19, much smaller than): smaller than 0.1
inhibitory effect on CYP2C19 (CYP2C19; [10]): inhibitory effect
AUC(0-t) ([1]; 5 mg): 175 ng·h/mL
Tmax ([1]; 5 mg): 7 h
Vd/F ([1]; 5 mg): 2500 L
half-life ([1]; 5 mg): 60 h
AUC(0-t) ([1]; 10 mg): 344 ng·h/mL
Tmax ([1]; 10 mg): 8 h
Vd/F ([1]; 10 mg): 3290 L
half-life ([1]; 10 mg): 58.8 h
AUC(0-t) ([1]; 20 mg): 646 ng·h/mL
Tmax ([1]; 20 mg): 8 h
Vd/F ([1]; 20 mg): 3370 L
half-life ([1]; 20 mg): 64.2 h
AI (accumulation index = AUC(0–tau) at steady state/AUC(0–24) day 1) ([1]; multiple doses 5 mg): 5.17 (27)
CL/F ([1]; multiple doses 5 mg): 32.96 (33) L/h
C max ([1]; multiple doses 5 mg): 8.69 (42) ng/mL
AI (accumulation index = AUC(0–tau) at steady state/AUC(0–24) day 1) ([1]; multiple doses 10 mg): 4.87 (34)
CL/F ([1]; multiple doses 10 mg): 38.27 (60) L/h
C max ([1]; multiple doses 10 mg): 17.92 (44) ng/mL
AI (accumulation index = AUC(0–tau) at steady state/AUC(0–24) day 1) ([1]; multiple doses 20 mg): 5.68 (38)
CL/F ([1]; multiple doses 20 mg): 40.11 (47) L/h
C max ([1]; multiple doses 20 mg): 33.03 (38) ng/mL
accumulation index (AUC(0–24) ratio steady state / single dose) ([1]; multiple doses of 5–20 mg (Table 2)): 5–6
red blood cell distribution [2]: negligible
impairment of driving, cognitive function, or psychomotor skills [3]: not to impair
action at 5-HT1B receptor (5-HT1B receptor): partial agonist
time to reach maximum observed plasma concentration ([4]; after single or multiple dosing (Tables 1, 2)): 7 to 11 h
AUC(0-inf) ([4]; 5 mg): 188 ng·h/mL
AUC(0-t) ([4]; 5 mg): 157 ng·h/mL
Cmax ([4]; 5 mg): 1.87 ng/mL
Tmax ([4]; 5 mg): 11 h
Vd/F ([4]; 5 mg): 2740 L
half-life ([4]; 5 mg): 69.4 h
AUC(0-inf) ([4]; 10 mg): 273 ng·h/mL
AUC(0-t) ([4]; 10 mg): 255 ng·h/mL
Cmax ([4]; 10 mg): 4.6 ng/mL
Tmax ([4]; 10 mg): 8 h
Vd/F ([4]; 10 mg): 2770 L
half-life ([4]; 10 mg): 60.6 h
AUC(0-inf) ([4]; 20 mg): 646 ng·h/mL
AUC(0-t) ([4]; 20 mg): 561 ng·h/mL
Cmax ([4]; 20 mg): 8.11 ng/mL
Tmax ([4]; 20 mg): 10 h
Vd/F ([4]; 20 mg): 3290 L
half-life ([4]; 20 mg): 64.3 h
estimated total clearance (CL/F) ([4]; oral, single or multiple doses (Tables 1, 2)): 30 to 41 L/h
CL/F ([4]; single oral dose 5 mg): 29.62 (35) L/h
CL/F ([4]; single oral dose 10 mg): 40.52 (40) L/h
CL/F ([4]; single oral dose 20 mg): 41.47 (60) L/h
inhibitory in-vitro effect on CYP3A4/5 (CYP3A4/5): no inhibitory in-vitro effect
bound to plasma protein (plasma protein): Approximately 99%
unbound drug (plasma protein): 1%
action at 5-HT1D receptor (5-HT1D receptor): antagonist
effect of food (high-fat meal) on PK parameters ([5]; fed vs fasting): No food effect
90% CIs for AUC(0–t) or AUC(0–inf) and C max ratios (fed to fasting) ([5]; high-fat meal, within bioequivalence range): 80–125%
ratio of maximum plasma concentration of inhibitor (I) and Ki (CYP2C8; CYP2C8, much smaller than): smaller than 0.1
inhibitory effect on CYP2C8 (CYP2C8; [10]): inhibitory effect
effect on neuropsychologic tests of cognitive domains with diazepam ([6]; co-administration with diazepam): did not have a statistically significant effect
effect on mental and motor impairment effects of alcohol ([6]; computerized neuropsychologic tests): did not increase
action at 5-HT7 receptor (5-HT7 receptor): antagonist
time to steady-state plasma concentrations [7]: ≤ 2 weeks
overall incidence of adverse events, CYP2D6 PMs vs non-PMs [8]: no clinically relevant differences
AUC(0–24) higher in black than white volunteers [9, 11]: 25%
C max higher in black than white volunteers [9, 11]: 33%
AUC(0–t) higher in elderly than young subjects [9, 12]: 4%
C max lower in elderly than young subjects [9, 12]: 11%
AUC(0–t) higher in female than male subjects [9, 13]: 18%
C max higher in female than male subjects [9, 13]: 16%
